Source: PubChem
Apaf-1 act – activators of human Apaf-1 apoptosome, primary screen, biochemical, DEVD-Rh110 fluorescence, uHTS; Apoptotic protease-activating factor 1 (Homo sapiens), O14727; Apaf-1 apoptosome caspase-3 activation; hits give low values; activity change, negative = activation, % at 20 µM; 0.31% of 330,000 active;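 active = activity change at or below -40% at 20 µM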
Target sequence (O14727 whole entry, looked up): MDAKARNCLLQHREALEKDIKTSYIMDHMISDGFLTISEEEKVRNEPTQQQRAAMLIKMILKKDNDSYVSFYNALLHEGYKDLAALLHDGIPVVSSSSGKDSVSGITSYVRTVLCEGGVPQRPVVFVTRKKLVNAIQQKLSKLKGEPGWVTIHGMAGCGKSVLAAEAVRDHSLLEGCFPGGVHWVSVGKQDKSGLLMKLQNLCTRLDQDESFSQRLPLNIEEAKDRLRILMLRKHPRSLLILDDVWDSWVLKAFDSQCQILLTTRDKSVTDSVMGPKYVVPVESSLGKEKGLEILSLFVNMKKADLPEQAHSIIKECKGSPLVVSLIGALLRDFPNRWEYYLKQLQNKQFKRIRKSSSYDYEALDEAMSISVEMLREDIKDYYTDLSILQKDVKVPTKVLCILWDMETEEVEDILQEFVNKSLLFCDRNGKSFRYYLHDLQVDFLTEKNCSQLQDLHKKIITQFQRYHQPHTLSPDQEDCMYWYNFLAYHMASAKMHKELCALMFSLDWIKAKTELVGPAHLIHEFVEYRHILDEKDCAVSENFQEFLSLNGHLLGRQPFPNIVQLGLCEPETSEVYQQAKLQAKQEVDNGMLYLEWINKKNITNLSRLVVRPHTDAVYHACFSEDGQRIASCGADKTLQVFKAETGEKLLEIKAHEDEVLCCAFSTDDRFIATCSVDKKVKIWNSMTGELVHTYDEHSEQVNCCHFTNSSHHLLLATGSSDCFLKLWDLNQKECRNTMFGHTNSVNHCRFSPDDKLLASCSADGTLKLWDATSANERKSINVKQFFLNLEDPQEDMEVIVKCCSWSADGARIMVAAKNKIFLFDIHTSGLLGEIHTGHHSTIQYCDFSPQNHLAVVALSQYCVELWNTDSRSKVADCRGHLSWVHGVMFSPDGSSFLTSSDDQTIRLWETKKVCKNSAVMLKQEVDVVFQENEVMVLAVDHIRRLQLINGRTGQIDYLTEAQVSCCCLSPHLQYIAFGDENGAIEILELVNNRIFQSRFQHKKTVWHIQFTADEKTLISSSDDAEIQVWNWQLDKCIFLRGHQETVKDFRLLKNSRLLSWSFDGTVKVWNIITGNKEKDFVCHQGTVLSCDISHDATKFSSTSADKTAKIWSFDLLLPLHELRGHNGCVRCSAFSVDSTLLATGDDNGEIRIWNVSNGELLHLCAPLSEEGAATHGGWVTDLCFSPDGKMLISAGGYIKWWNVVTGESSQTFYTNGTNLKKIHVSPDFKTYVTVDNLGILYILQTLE
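System: Reconstituted apoptosome of Apaf-1, cytochrome c, caspase-9, procaspase-3 | Reagent: dATP, cytochrome c, and (Z-DEVD)2-Rh110 caspase-3 substrate | Times: 30 min compound preincubation and 50 min reaction, both room temperature | Detection: Caspase-3-released Rh110 fluorescence, 540 nm emission, 480 nm excitation | Measure: Caspase-3 activity via Apaf-1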
Rh110 act interf – Rh110 fluorescence interference by putative Apaf-1 activators, confirmation, artefact control for Apaf-1 activator project, biochemical, 20 µM; shares compounds with Apaf-1 act; quenched caspase reaction, Ex480/Em540; fluorescence interference (activity change), % at 20 µM, hits read low; 980 tested, under 10 active; AID 504616, 2011;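 active = mean activity change at or below -40% when tested at 20 µM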
Apaf-1 act conf2 – Apaf-1 activators, single-dose retest, confirmation, biochemical, fluorescence, DEVD-Rh110, 20 µM. shares compounds with Apaf-1 act. reconstituted apoptosome caspase-3 activity; hits give low values. activity change, negative = activation, % at 20 µM. 5% of 980 active. AID 504617, 2011;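 active = mean activity change at or below -40%, meaning activation of 40% or more, at 20 µM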
Fluor interf act – fluorescence interference of Apaf-1 activator hits, dose response, artefact control for Apaf-1 activator project. shares compounds with Apaf-1 act. fluorescence interference counterscreen, Apaf-1 activator assay. EC50, µM. 55 tested, under 10 active; call rule not given here
Numbers without * were called inactive; x = no result shown. Not all results are given here.

SMILES	Apaf-1 act	Rh110 act interf	Apaf-1 act conf2	others
NC(N)=Nc1cc2ccccc2c2ccccc12	77	x	x
NC(=O)C1CCN(C(=O)COc2cccc3ccccc23)CC1	-195*	14	10
COC(=O)CCC(=O)OC1(C)C(=O)C=C2C=C(C3CC3)N(C3CCCC3)C=C2C1=O (centres undefined)	67	x	x
COc1cccc2c3c(c(=O)[nH]c12)CCC(C)(C)O3	-63*	-9	10
CN(C)C(=O)c1ccc(NC(=O)c2sccc2-c2ccccc2)cc1	45	x	x
C#CCOCCOCCOCCNc1nc(N2CCN(C(=O)CCCCCCCCCCNC(=O)[C@H](CCCCN)n3cc(C)nn3)CC2)nc(N2CCN(C(=O)CCCCCCCCCCNC(=O)[C@@H]([C@H](C)CC)n3cc(CCCCCN)nn3)CC2)n1	82	x	x
Oc1ccc(NCc2cccc(OCc3ccccc3)c2)cc1	91	x	x
Cn1ccnc1C(O)c1ccc(OCc2ccccc2)cc1 (centres undefined)	-355*	7	1
CC(C)N1CCN(Cc2cnc(-c3ccccc3)s2)CC1CCO (centres undefined)	-46*	0	9
CC1(C)CNc2cc(N)ccc2S1	50	x	x
Cc1ccc2[nH]c3c(c2c1)CN(C(=O)CN1CCN(c2cccc(C)c2C)CC1)CC3	43	x	x
Cc1ccc(NC(=O)CN2C(=O)S/C(=C/c3ccc(-c4cc(C(=O)O)ccc4C)o3)C2=O)cc1C	42	x	x
C=CCn1c(SCC(=O)N(CC)C2CCS(=O)(=O)C2)nnc1-c1ccccc1 (centres undefined)	61	x	x
CCC(C)NC(=O)C1CCN(S(=O)(=O)c2cccc3cccnc23)CC1 (centres undefined)	-456*	-6	9
O=C(NCc1cccs1)c1cccc(S(=O)(=O)N2CCCCC2)c1	55	x	x
CCCC[n+]1ccn(C2=C([O-])c3ccccc3C(=O)/C2=N\S(=O)(=O)c2ccc(Br)cc2)c1	59	x	x
Cc1ccc(-c2nc3n(n2)Cc2ccccc2-3)cc1	-197*	0	13
OCCC1CN(Cc2ccc3ncccc3c2)CCN1Cc1ccccc1 (centres undefined)	-247*	-1	8
O=C(CSc1ncnc2ccccc12)Nc1cccc(S(=O)(=O)N2CCCC2)c1	-43*	2	1
CCc1ccc2nc(N(CCCN(C)C)C(=O)c3ccc(S(=O)(=O)N(C)C4CCCCC4)cc3)sc2c1	54	x	x
O=c1[nH]c(C2CCN(S(=O)(=O)c3ccc(C(F)(F)F)cc3)CC2)nc2c1nnn2Cc1ccc(F)cc1	41	x	x
CCOC(=O)N1CCN(C(=O)C2CCN(S(=O)(=O)c3ccc(OCC)cc3)CC2)CC1	-164*	-3	18
O=C1CCc2ccc(OCCCCN3CCN(c4cccc(Cl)c4Cl)CC3)cc2N1	43	x	x
Cc1[nH]n(-c2ccccc2)c(=O)c1/C=N/NC(=O)c1cccc([N+](=O)[O-])c1	56	x	x
O=C(Nc1cccc(CCc2ccccn2)c1)c1cc(F)c(F)cc1Cl	-109*	10	17
SMILES	Apaf-1 act	Rh110 act interf	Apaf-1 act conf2	others
COc1ccc(Br)cc1C1CC(=O)N2CN(Cc3ccccc3)CSC2=C1C#N (centres undefined)	78	x	x
O=C(Nc1ccccc1)Oc1ccc[nH]c1=O	61	x	x
O=C(O)CCNc1cc(N2CCN(C(=O)c3ccco3)CC2)c2noc3c2c1C(=O)c1ccccc1-3	81	x	x
O=C1C(=O)c2ccc(-c3ccccc3)cc2-c2ccccc21	98	x	x
O=C1Cc2ccccc2C(=O)N1CCc1ccccc1	79	x	x
COC(=O)C(CCCCNC(=O)c1ccc([N+](=O)[O-])cc1)NC(=O)c1ccc([N+](=O)[O-])cc1 (centres undefined)	-48*	8	13
COC(=O)CCC(=O)OC1(C)C(=O)C2=CN(CCc3ccccn3)C(c3ccc(OC)cc3)=CC2=C(Br)C1=O (centres undefined)	73	x	x
COc1ccc(NC(=S)Nc2cccc3cnccc23)cc1	95	x	x
CCC(C)c1ccccc1NC(=O)COC(=O)c1ccc2[nH]c3c(c2c1)CCCC3 (centres undefined)	-170*	20	22
O=C(NC1=C(Nc2ccc(F)cc2)C(=O)c2ccccc2C1=O)c1ccc(Cl)cc1	70	x	x
CN(C)c1cc(N/N=C/c2ccccc2C(F)(F)F)nc(N(C)C)n1	56	x	x
COc1ccc(-c2nc3nc(C)c(Cc4ccccc4)c(=O)n3[nH]2)cc1	49	x	x	Fluor interf act=>100
O=C(CNC(=O)c1ccc(Br)cc1)c1ccc(Br)cc1	-463*	-6	13
COc1ccc(O)c(N)c1	76	x	x
O=C(Nc1ccccc1C(=O)N1CCN(Cc2ccccc2)CC1)c1ccccc1	-95*	-15	8
C#CCOCCOCCOCCNc1nc(N2CCN(C(=O)C([C@@H](C)CC)n3cc(C(N)COC(=O)C(F)(F)F)nn3)CC2)nc(N2CCN(C(=O)[C@H](Cc3cc4ccccc4[nH]3)n3cc(C(N)CO)nn3)CC2)n1 (some centres undefined)	49	x	x
CC(C)C[C@@H]1CN=C(N)N1C[C@@H]1CCCN1C[C@H](C)N1C[C@@H](Cc2ccccc2)N(CCc2ccc(Cl)c(Cl)c2)C1=N	63	x	x
Cc1ccc(-n2c(O)c(/C=N/Nc3ccc(S(=O)(=O)N4CCOCC4)cc3[N+](=O)[O-])c3ccccc3c2=O)c(C)c1	51	x	x
Oc1cccc(C=Nc2cccc3ccccc23)c1O	74	x	x
CCN1C(=C(C#N)C#N)C=Cc2cc(C)ccc21	-49*	5	8
CCN(c1ccccc1)S(=O)(=O)c1cccc(C(=O)NCCN2CCOCC2)c1	44	x	x
C[C@]12CC[C@@H]3c4ccc(OS(=O)(=O)O)cc4CC[C@H]3[C@@H]1CCC2=O	6	x	x
CC(C)(C)c1ccc(C(=O)NNC(=S)NCc2ccco2)cc1	-41*	6	14
CN(C)CCN(C(=O)c1cccc2ccccc12)c1nc2cc3c(cc2s1)OCO3	52	x	x
O=C(CCS(=O)(=O)c1ccc(Br)cc1)N1CCCCCC1	-283*	x	x
SMILES	Apaf-1 act	Rh110 act interf	Apaf-1 act conf2	others
CCC[C@@H](CN1CCC[C@H]1CN1C(N)=NC[C@H]1CC(C)C)N1C[C@@H]([C@H](C)CC)N(CCCC2CCCC2)C1=N	53	x	x
Cc1ccc(S(=O)(=O)NCc2ccccc2)cc1C(=O)N1CCN(c2ccccc2)CC1	58	x	x
NC1=NC[C@H](c2ccccc2)N1CCc1cc(C(F)(F)F)cc(C(F)(F)F)c1	54	x	x
CC(C)(C)OC(=O)[C@H](CCCCN)NC(=O)c1[nH]cnc1C(=O)N[C@@H](Cc1ccccc1)C(=O)OCc1ccccc1	65	x	x
COc1ccccc1C(CNC(=O)CNC(=O)c1ccccc1Cl)N1CCCC1 (centres undefined)	61	x	x
CC12COC3(P(=O)(c4ccccc4)c4ccccc4)CC1CCC23CP(=O)(c1ccccc1)c1ccccc1 (centres undefined)	41	x	x
c1ccc(C[C@H]2CN=C(Nc3ccccc3)N2CCCC2CCCCC2)cc1	47	x	x
CC(C)c1ccccc1OCC(=O)N(C)CC(=O)Nc1ccc(F)cc1	-505*	-2	9
NC1=NC[C@H](CC2CCCCC2)N1CCc1cc(C(F)(F)F)cc(C(F)(F)F)c1	74	x	x
O=[N+]([O-])c1cccnc1SCc1ccccc1	-514*	10	9
CN(Cc1c(F)cccc1Cl)c1nnnn1-c1ccccc1	-64*	8	9
COc1ccc(N2CC(C(=O)N/N=C/c3cc([N+](=O)[O-])ccc3O)CC2=O)cc1 (centres undefined)	-318*	7	15
Cc1cccc(OCC(O)Cn2c(=N)n(Cc3ccccc3)c3ccccc32)c1 (centres undefined)	58	x	x
